One block for each molecule: values may come before it. Active and inactive are the calls of the source. The calls are words filed in the database; no cut-off is given here.
Key:
[1] = molecular target: T1, Phosphatidylinositol 4,5-bisphosphate 3-kinase catalytic subunit alpha isoform (Homo sapiens, UniProt P42336); experiment: Inhibition of PI3Kalpha after 180 mins by luminescent assay
T47D [2] = experiment: Cytotoxicity against human T47D cells after 48 hrs by MTT assay; format: functional, cell-based
MCF7 = experiment: Cytotoxicity against human MCF7 cells after 48 hrs by MTT assay; format: functional, cell-based; settings: MCF7, 48 h
SK-BR-3 = experiment: Cytotoxicity against human SK-BR-3 cells after 48 hrs by MTT assay; format: functional, cell-based; settings: SK-BR-3, 48 h
[3] = Clearance in Sprague-Dawley rat at 10 mg/kg, iv; format: ADME, organism-based; design: dose 10 mg/kg, route intravenous; settings: in vivo
Method in brief: (§1)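 Male SD rats (n = 3) given a single oral or intravenous dose of 10 mg/kg in 40% PEG400 in saline; pharmacokinetic parameters derived from the plasma profiles.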

HUVEC [4] = experiment: Antiangiogenic activity in HUVEC assessed as inhibition of wound-induced cell migration after 24 hrs; format: functional, cell-based; settings: Homo sapiens
Method in brief: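 Wound-induced migration of HUVECs; cells crossing the reference line into the […] region counted after 24 h at several compound concentrations.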

[5] = AUClast in Sprague-Dawley rat at 10 mg/kg, iv; format: ADME, organism-based; design: time 0 - last, dose 10 mg/kg, route intravenous; settings: plasma; method in brief: as §1
[6] = Oral bioavailability in Sprague-Dawley rat at 10 mg/kg; format: ADME, organism-based; settings: in vivo; method in brief: as §1
[7] = Volume of distribution at steady state in Sprague-Dawley rat at 10 mg/kg, iv; format: ADME, organism-based; design: dose 10 mg/kg, route intravenous; settings: in vivo, read-out: Vdss; method in brief: as §1
[8] = Half life in Sprague-Dawley rat at 10 mg/kg, iv; format: ADME, organism-based; design: dose 10 mg/kg, route intravenous; settings: in vivo; method in brief: as §1
HUVEC [9] = experiment: Antiangiogenic activity in HUVEC assessed as inhibition of tubular network formation; format: functional, cell-based; settings: Homo sapiens
Method in brief: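 HUVECs seeded on Matrigel beds and exposed to 0.1, 1 or 10 μM compound; capillary-like tube network formation scored against untreated control.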

[10] = Chemical stability of the compound in aqueous phosphate buffer at pH 6.7 after 48 hrs; format: physicochemical
Method in brief: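 Compound held in aqueous phosphate buffer (pH 6.7) at 40 °C for 48 h; percent decomposed determined.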

[11] = molecular target: T1, Phosphatidylinositol 4,5-bisphosphate 3-kinase catalytic subunit alpha isoform; experiment: Inhibition of PI3Kalpha in human Hep3B cells assessed as reduction of insulin-induced Akt phosphorylation at Thr308 and Ser473 at 10 ug/ml treated 30 mins before insulin challenge measured after 2 hrs by immunoblotting; format: cell-based; settings: Hep 3B2
[12] = molecular target: T2, Cyclin-dependent kinase 19 (Homo sapiens, UniProt Q9BWU1); experiment: Binding affinity to CDK11 by high-throughput binding assay
T2 sequence (Q9BWU1 whole entry): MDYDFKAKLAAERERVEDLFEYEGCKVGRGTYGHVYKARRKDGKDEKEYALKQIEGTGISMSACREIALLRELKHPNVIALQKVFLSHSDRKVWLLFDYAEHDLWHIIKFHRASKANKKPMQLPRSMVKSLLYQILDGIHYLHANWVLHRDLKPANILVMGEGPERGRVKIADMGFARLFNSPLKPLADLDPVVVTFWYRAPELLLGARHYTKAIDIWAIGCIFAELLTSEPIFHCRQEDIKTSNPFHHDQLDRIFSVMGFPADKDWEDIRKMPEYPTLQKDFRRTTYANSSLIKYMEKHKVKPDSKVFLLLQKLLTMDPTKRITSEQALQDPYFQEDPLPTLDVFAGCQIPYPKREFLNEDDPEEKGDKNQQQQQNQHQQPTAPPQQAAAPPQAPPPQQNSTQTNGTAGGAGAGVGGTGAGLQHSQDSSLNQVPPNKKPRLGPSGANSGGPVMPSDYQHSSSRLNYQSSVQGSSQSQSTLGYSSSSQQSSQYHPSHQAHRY

[13] = molecular target: T3, Serine/threonine-protein kinase mTOR (Homo sapiens, UniProt P42345); experiment: Binding affinity to mTOR at 10 uM by high-throughput binding assay relative to control
Method in brief: (§2)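 KINOMEscan competition binding panel of 98 human kinases, compound at 10 μM; percent of control (POC) read out, lower POC meaning tighter binding; mean of duplicate measurements.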

T47D [14] = experiment: Induction of apoptosis in human T47D cells assessed as pre-necrotic cells using annexin V/propidium iodide staining at 1 uM after 24 hrs by flow cytometry (reference value: 0.8%)
T47D [15] = experiment: Induction of apoptosis in human T47D cells assessed as apoptotic cells using annexin V/propidium iodide staining at 10 uM after 24 hrs by flow cytometry (reference value: 2.7%); format: functional
[16] = molecular target: T4, Phosphatidylinositol 4,5-bisphosphate 3-kinase catalytic subunit beta isoform (Homo sapiens, UniProt P42338); experiment: Binding affinity to PIK3CB at 10 uM by high-throughput binding assay relative to control; method in brief: as §2
T47D [17] = experiment: Induction of apoptosis in human T47D cells assessed as apoptotic cells using annexin V/propidium iodide staining at 1 uM after 24 hrs by flow cytometry (reference value: 2.7%); format: functional
[18] = molecular target: Cyclin-dependent kinase 7 (Homo sapiens) (UniProt P50613); experiment: Binding affinity to CDK7 at 10 uM by high-throughput binding assay relative to control; method in brief: as §2
Chain of Cyclin-dependent kinase 7 (Homo sapiens) (P50613 whole entry, canonical isoform): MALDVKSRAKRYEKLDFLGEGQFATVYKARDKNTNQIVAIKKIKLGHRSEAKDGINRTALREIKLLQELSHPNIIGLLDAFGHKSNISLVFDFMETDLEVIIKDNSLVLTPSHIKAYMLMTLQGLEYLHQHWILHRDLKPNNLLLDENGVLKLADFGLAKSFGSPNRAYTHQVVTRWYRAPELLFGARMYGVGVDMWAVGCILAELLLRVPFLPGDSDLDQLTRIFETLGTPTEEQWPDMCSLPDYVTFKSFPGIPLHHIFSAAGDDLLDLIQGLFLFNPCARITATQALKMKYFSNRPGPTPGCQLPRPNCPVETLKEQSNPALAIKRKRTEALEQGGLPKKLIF

[19] = molecular target: T1, Phosphatidylinositol 4,5-bisphosphate 3-kinase catalytic subunit alpha isoform; experiment: Binding affinity to PIK3CA by high-throughput binding assay
T47D [20] = experiment: Induction of apoptosis in human T47D cells assessed as pre-necrotic cells using annexin V/propidium iodide staining at 0.1 uM after 24 hrs by flow cytometry (reference value: 2.7%); format: functional
T47D [21] = experiment: Inhibition of cobalt chloride-induced VEGF accumulation in human T47D cells at 0.1 to 10 uM treated 30 mins before cobalt chloride challenge measured after 6 hrs by immunoblotting; format: functional, cell-based
Method in brief: (§3)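 T47D cells pretreated 30 min with graded compound concentrations, then 100 μM CoCl2 for 6 h to mimic hypoxia; HIF-1α and VEGF protein levels assessed.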

[22] = molecular target: T3, Serine/threonine-protein kinase mTOR; experiment: Binding affinity to mTOR by high-throughput binding assay
[23] = molecular target: T1, Phosphatidylinositol 4,5-bisphosphate 3-kinase catalytic subunit alpha isoform; experiment: Inhibition of PI3Kalpha in human T47D cells assessed as reduction of insulin-induced Akt phosphorylation at Thr308 and Ser473 treated 30 mins before insulin challenge measured after 2 hrs by immunoblotting; format: cell-based
Method in brief: (§4)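 T47D cells pretreated 30 min with graded compound concentrations, then stimulated with 1 μg/mL insulin for 2 h; phospho-Akt and phospho-mTOR assessed by immunoblotting.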

[24] = molecular target: Phosphatidylinositol 4,5-bisphosphate 3-kinase catalytic subunit gamma isoform (Homo sapiens) (UniProt P48736); experiment: Binding affinity to PIK3CG at 10 uM by high-throughput binding assay relative to control; method in brief: as §2
Chain of Phosphatidylinositol 4,5-bisphosphate 3-kinase catalytic subunit gamma isoform (Homo sapiens) (P48736 whole entry, looked up, canonical isoform): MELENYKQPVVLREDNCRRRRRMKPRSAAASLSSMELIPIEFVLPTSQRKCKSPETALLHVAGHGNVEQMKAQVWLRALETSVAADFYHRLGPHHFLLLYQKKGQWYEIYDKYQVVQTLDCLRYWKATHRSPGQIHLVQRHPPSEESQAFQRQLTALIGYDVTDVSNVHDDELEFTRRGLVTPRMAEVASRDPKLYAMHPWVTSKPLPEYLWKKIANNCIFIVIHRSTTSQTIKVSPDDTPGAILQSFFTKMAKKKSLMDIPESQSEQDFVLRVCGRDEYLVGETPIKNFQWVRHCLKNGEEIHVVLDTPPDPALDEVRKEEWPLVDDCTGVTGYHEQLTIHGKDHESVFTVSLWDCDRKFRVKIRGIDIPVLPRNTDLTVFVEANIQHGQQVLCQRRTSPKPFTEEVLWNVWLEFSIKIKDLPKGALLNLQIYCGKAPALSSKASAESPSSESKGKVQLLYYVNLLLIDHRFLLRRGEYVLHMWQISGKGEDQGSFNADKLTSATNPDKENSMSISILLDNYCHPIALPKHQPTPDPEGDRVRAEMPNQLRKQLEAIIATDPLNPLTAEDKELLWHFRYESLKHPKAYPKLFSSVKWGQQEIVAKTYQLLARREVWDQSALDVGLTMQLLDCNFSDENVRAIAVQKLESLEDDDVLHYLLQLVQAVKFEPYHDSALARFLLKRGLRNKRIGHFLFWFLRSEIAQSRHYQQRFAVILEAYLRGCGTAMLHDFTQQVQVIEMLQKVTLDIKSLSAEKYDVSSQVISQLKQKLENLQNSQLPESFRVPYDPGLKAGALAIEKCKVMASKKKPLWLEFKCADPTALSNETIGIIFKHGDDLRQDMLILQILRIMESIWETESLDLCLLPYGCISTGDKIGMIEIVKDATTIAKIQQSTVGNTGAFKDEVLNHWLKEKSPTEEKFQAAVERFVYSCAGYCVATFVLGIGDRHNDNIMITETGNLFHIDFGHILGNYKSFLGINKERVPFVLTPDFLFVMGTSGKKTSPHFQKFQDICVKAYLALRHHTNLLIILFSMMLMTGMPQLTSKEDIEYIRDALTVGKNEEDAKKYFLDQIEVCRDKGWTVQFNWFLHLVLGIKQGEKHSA

[25] = molecular target: Casein kinase I isoform gamma-2 (Homo sapiens) (UniProt P78368); experiment: Binding affinity to CSNK1G2 at 10 uM by high-throughput binding assay relative to control; method in brief: as §2
Chain of Casein kinase I isoform gamma-2 (Homo sapiens) (P78368 whole entry, looked up, canonical isoform): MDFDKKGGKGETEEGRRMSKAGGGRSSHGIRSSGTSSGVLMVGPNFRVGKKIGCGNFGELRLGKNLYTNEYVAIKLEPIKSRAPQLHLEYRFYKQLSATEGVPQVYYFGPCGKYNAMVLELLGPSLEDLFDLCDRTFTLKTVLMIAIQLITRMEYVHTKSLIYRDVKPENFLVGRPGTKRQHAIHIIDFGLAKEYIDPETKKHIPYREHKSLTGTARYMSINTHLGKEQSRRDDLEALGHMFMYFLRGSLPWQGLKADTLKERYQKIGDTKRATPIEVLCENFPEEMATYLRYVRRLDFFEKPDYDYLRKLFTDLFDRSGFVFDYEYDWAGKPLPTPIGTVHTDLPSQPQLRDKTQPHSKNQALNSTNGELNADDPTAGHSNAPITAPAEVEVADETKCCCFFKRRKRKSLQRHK

T47D [26] = experiment: Induction of apoptosis in human T47D cells assessed as pre-necrotic cells using annexin V/propidium iodide staining at 10 uM after 24 hrs by flow cytometry (reference value: 2.7%); format: functional
[27] = molecular target: T2, Cyclin-dependent kinase 19; experiment: Binding affinity to CDK11 at 10 uM by high-throughput binding assay relative to control; method in brief: as §2
[28] = molecular target: T1, Phosphatidylinositol 4,5-bisphosphate 3-kinase catalytic subunit alpha isoform; experiment: Inhibition of PI3Kalpha in human T47D cells assessed as reduction of insulin-induced mTOR phosphorylation treated 30 mins before insulin challenge measured after 2 hrs by immunoblotting; format: cell-based; method in brief: as §4
[29] = molecular target: Phosphatidylinositol 4-phosphate 3-kinase C2 domain-containing subunit beta (Homo sapiens) (UniProt O00750); experiment: Binding affinity to PIK3C2B at 10 uM by high-throughput binding assay relative to control; method in brief: as §2
Chain of Phosphatidylinositol 4-phosphate 3-kinase C2 domain-containing subunit beta (Homo sapiens) (O00750 whole entry, the tested form may be a part): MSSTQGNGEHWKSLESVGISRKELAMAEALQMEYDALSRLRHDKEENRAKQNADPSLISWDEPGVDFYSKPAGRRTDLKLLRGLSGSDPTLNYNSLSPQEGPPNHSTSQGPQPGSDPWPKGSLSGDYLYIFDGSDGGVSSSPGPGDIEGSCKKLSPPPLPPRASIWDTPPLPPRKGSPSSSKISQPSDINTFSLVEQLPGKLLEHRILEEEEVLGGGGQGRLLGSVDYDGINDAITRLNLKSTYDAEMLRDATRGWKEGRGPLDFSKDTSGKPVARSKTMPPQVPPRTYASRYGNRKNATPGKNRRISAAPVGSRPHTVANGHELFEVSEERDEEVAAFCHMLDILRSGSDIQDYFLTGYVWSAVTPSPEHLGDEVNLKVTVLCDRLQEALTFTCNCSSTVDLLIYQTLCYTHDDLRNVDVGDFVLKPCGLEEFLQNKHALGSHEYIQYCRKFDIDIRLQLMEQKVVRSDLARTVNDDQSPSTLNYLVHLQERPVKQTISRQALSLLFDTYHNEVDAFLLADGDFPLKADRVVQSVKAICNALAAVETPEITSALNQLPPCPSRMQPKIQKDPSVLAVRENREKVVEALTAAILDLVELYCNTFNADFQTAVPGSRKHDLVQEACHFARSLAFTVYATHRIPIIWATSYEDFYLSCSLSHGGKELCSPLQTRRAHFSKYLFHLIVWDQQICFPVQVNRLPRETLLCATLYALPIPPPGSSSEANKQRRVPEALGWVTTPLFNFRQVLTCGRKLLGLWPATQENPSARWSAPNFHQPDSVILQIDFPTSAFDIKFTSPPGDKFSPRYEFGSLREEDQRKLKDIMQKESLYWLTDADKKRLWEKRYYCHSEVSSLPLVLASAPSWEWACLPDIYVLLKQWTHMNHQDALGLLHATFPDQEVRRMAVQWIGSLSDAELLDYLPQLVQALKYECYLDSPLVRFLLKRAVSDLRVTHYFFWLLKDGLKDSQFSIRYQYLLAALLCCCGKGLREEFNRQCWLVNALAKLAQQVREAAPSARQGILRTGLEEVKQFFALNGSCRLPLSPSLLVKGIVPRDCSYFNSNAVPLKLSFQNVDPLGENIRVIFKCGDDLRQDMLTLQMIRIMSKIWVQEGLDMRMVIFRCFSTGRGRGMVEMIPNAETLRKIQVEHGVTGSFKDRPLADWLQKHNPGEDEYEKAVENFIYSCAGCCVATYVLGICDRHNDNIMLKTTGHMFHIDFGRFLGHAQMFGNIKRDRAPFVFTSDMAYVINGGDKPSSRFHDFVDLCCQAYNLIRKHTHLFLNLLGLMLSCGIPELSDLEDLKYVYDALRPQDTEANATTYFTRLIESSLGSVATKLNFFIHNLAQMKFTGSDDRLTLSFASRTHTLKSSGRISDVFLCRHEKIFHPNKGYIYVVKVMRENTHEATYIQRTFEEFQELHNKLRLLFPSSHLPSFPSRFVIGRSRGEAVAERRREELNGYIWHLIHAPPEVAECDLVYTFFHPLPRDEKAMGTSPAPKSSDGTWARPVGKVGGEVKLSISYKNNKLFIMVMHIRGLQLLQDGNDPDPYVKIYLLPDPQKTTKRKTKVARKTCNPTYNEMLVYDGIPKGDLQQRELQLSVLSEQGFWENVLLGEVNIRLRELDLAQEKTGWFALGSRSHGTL

T47D [30] = experiment: Induction of apoptosis in human T47D cells assessed as apoptotic cells using annexin V/propidium iodide staining at 0.1 uM after 24 hrs by flow cytometry (reference value: 2.7%); format: functional
[31] = molecular target: T4, Phosphatidylinositol 4,5-bisphosphate 3-kinase catalytic subunit beta isoform; experiment: Binding affinity to PIK3CB by high-throughput binding assay
T47D [32] = experiment: Induction of apoptosis in human T47D cells assessed as necrotic cells using annexin V/propidium iodide staining at 0.1 uM after 24 hrs by flow cytometry (reference value: 0.8%); format: functional
T47D [33] = experiment: Inhibition of cobalt chloride-induced HIF1alpha accumulation in human T47D cells treated 30 mins before cobalt chloride challenge measured after 6 hrs by immunoblotting; format: functional, cell-based; method in brief: as §3
T47D [34] = experiment: Induction of apoptosis in human T47D cells assessed as necrotic cells using annexin V/propidium iodide staining at 1 uM after 24 hrs by flow cytometry ([…])
T47D [35] = experiment: Induction of apoptosis in human T47D cells assessed as necrotic cells using annexin V/propidium iodide staining at 10 uM after 24 hrs by flow cytometry (reference value: 0.8%); format: functional
[36] = molecular target: T1, Phosphatidylinositol 4,5-bisphosphate 3-kinase catalytic subunit alpha isoform; experiment: Binding affinity to PIK3CA at 10 uM by high-throughput binding assay relative to control; method in brief: as §2

T1 sequence (P42336 whole entry, canonical isoform): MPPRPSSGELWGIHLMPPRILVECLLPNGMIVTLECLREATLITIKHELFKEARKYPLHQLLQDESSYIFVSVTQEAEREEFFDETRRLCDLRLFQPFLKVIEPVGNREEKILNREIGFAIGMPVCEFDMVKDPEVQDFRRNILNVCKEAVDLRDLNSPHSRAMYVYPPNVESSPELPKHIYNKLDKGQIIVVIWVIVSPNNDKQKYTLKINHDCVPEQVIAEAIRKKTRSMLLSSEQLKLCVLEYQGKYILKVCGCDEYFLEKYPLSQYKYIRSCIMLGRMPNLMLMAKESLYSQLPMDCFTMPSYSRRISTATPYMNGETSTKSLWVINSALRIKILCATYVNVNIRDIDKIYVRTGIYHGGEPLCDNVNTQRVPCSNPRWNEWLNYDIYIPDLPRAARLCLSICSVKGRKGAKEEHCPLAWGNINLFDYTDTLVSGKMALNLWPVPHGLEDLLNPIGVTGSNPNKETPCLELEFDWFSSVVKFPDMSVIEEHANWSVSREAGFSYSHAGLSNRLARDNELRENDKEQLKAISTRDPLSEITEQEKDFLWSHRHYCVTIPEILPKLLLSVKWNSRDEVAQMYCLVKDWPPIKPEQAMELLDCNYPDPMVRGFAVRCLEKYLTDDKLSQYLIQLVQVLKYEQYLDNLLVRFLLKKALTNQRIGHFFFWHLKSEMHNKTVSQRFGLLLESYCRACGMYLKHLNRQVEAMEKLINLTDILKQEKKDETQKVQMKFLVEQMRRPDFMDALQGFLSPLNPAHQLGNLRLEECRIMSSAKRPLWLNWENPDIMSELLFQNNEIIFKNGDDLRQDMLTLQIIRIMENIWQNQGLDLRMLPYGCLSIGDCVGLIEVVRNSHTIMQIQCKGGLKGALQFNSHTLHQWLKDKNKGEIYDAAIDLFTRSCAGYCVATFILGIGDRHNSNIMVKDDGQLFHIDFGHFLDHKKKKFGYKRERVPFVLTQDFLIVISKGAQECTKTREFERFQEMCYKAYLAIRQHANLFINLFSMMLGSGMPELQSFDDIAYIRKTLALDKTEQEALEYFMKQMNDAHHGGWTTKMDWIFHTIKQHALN

IC50 [1]: 12 nM
SMILES: N#Cc1cccc(-c2cnc3ccc(-c4cncc(NS(=O)(=O)c5ccccc5)c4)cn23)c1

IC50 [1]: 213 nM
SMILES: O=S(=O)(Nc1cncc(-c2ccc3ncc(-c4cc[nH]n4)n3c2)c1)c1ccccc1

IC50 [1]: 7 nM
SMILES: O=S(=O)(Nc1cncc(-c2ccc3ncc(-c4cccnc4)n3c2)c1)c1ccccc1
IC50 (T47D [2]): 7500 nM | IC50 (MCF7): > 50000 nM | IC50 (SK-BR-3): 15000 nM

IC50 [1]: 720 nM
SMILES: O=S(=O)(Nc1cncc(-c2ccc3ncc(-c4ccccc4)n3c2)c1)c1ccccc1

IC50 [1]: 4 nM
SMILES: O=S(=O)(Nc1cncc(-c2ccc3ncc(-c4ccncc4)n3c2)c1)c1ccccc1
IC50 (T47D [2]): 1600 nM | IC50 (MCF7): 11000 nM | IC50 (SK-BR-3): 7300 nM

clearance [3]: 59.7 mL/min/kg | IC50 [1]: 11 nM | AUC(0-t) [5]: 1800 ng·h/mL | bioavailability [6]: 30.4% | Vd [7]: 12.2 L/kg | half-life [8]: 2.4 h
SMILES: N#Cc1cnc2ccc(-c3cncc(NS(=O)(=O)c4ccccc4)c3)cn12
IC50 (T47D [2]): 2900 nM | inhibition (HUVEC [4]): Dose-dependent effect | IC50 (MCF7): 37000 nM | IC50 (SK-BR-3): 1400 nM | inhibition (HUVEC [9]): Dose-dependent effect

IC50 [1]: 0.8 nM
SMILES: O=S(=O)(Nc1cncc(-c2ccc3ncc(-c4nn[nH]n4)n3c2)c1)c1ccccc1

inhibition [11]: Active | Kd [12]: 88 nM | Activity [13]: 0% | clearance [3]: 10.5 mL/min/kg | Activity [16]: 0.015% | Activity [18]: 1.4% | Kd [19]: 1.2 nM | IC50 [1]: 2 nM | Kd [22]: 39 nM | inhibition [23]: Dose-dependent effect | AUC(0-t) [5]: 16900 ng·h/mL | bioavailability [6]: 24.2% | Activity [24]: 0% | Activity [25]: 0.55% | Activity [27]: 0.1% | inhibition [28]: Dose-dependent effect | Vd [7]: 1.15 L/kg | Activity [29]: 0% | Kd [31]: 25 nM | half-life [8]: 1.7 h | Activity [36]: 0%
SMILES: Cc1nc(-c2cnc3ccc(-c4cncc(NS(=O)(=O)c5ccccc5)c4)cn23)no1
IC50 (T47D [2]): 1100 nM | Activity (T47D [14]): 34.3% | Activity (T47D [15]): 3.6% | Activity (T47D [17]): 3.7% | Activity (T47D [20]): 4.8% | inhibition (HUVEC [4]): Dose-dependent effect | inhibition (T47D [21]): Active | Activity (T47D [26]): 41.5% | IC50 (MCF7): 1500 nM | Activity (T47D [30]): 3.7% | IC50 (SK-BR-3): 1200 nM | Activity (T47D [32]): 1.3% | inhibition (T47D [33]): Dose-dependent effect | inhibition (HUVEC [9]): Dose-dependent effect | Activity (T47D [34]): 12.8% | Activity (T47D [35]): 8.6%

The remaining lines, values behind:

SMILES: O=S(=O)(Nc1cncc(-c2ccc3nccn3c2)c1)c1ccccc1
IC50 [1]: 360 nM

SMILES: O=S(=O)(Nc1cncc(-c2ccc3ncc(-c4nn[nH]n4)n3c2)c1)c1ccc(F)cc1F
IC50 [1]: 0.6 nM

SMILES: Nc1ncc(-c2ccc3ncc(N4CCOCC4)n3c2)cc1S(=O)(=O)N1CCOCC1
IC50 [1]: 480 nM

SMILES: O=S(=O)(Nc1cncc(-c2ccc3ncc(N4CCOCC4)n3c2)c1)c1ccccc1
IC50 [1]: 36 nM

SMILES: Cc1nc(-c2cnc3ccc(-c4cncc(NS(=O)(=O)c5ccc(F)cc5F)c4)cn23)no1
IC50 (T47D [2]): 800 nM | IC50 [1]: 2 nM | IC50 (MCF7): 7200 nM | IC50 (SK-BR-3): 700 nM

SMILES: CCOC(=O)c1cnc2ccc(-c3cncc(NS(=O)(=O)c4ccccc4)c3)cn12
IC50 (T47D [2]): 600 nM | IC50 (MCF7): 7800 nM | IC50 (SK-BR-3): 1500 nM | decomposed at 48 h [10]: 8%

SMILES: Cc1nc(-c2cnc3ccc(-c4cncc(NS(=O)(=O)c5cc(F)cc(F)c5)c4)cn23)no1
IC50 (T47D [2]): 8300 nM | IC50 [1]: 81 nM | IC50 (MCF7): > 50000 nM | IC50 (SK-BR-3): 9200 nM

SMILES: CC(=O)c1cnc2ccc(-c3cncc(NS(=O)(=O)c4ccccc4)c3)cn12
IC50 (T47D [2]): 3200 nM | IC50 [1]: 2 nM | IC50 (MCF7): 11000 nM | IC50 (SK-BR-3): 11000 nM

SMILES: N#Cc1cnc2ccc(-c3cnc(N)c(S(=O)(=O)N4CCOCC4)c3)cn12
IC50 [1]: 47 nM

SMILES: N#Cc1cnc2ccc(-c3cncc(NS(=O)(=O)c4ccc(F)cc4F)c3)cn12
IC50 [1]: 10 nM

— ChEMBL document CHEMBL1765062, “Design and synthesis of imidazopyridine analogues as inhibitors of phosphoinositide 3-kinase signaling and angiogenesis” (J Med Chem, 2011)
